Compound activity (PubChem BioAssay)
An excerpt weighted towards active compounds, which were near 2.3% of everything screened.
CSN deneddyl inh: inhibitors of human CSN-mediated cullin deneddylation | Q92905 | Purified CSN, SCF-Nedd8-OG deneddylation, fluorescence polarization | inhibition, % at 12.5 µM | hit rate 0.38% among 360,000;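 active means pattern-corrected inhibition above about 35%, with an unprinted fluorescence ratio check between 0.5 and 1.5, limit read from the data, passing the limit was not always enough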
Target sequence (Q92905 whole entry, looked up, one chain of several): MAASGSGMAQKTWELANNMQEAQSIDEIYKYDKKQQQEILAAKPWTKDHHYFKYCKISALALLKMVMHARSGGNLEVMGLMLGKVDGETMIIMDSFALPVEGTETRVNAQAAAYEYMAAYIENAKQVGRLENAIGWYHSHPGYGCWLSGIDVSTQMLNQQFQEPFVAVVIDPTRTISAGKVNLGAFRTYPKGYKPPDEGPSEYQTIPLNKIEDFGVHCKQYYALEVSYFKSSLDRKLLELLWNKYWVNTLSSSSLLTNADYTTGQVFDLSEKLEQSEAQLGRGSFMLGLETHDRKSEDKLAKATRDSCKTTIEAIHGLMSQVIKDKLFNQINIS
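Material: human Csn5 produced in HEK293T cells; Input: enzyme 0.24 nM; Reagent: SCFSkp2-Nedd8OG substrate at 10 nM final; Dosing: 12.5 µM compound; Incubation: 90 min reaction at room temperature; Detection: fluorescence polarization of the substrate; Evaluation: % inhibition of substrate cleavage by Csn5; Control set: substrate-only high control, full reaction low control.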
MT1-MMP act inh: MT1-MMP (human) activation inhibition. P50281. HT1080 RFP-PRO-GFP cells, GFP/RFP ratio fluorescence, overnight; percent of plate control window, DMSO zero. GFP/RFP ratio change, % at 20 µM. hit rate 0.061% among 360,000;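 active means GFP/RFP ratio change of at least 30% with cell ATP level not reduced by more than half and red fluorescence within 50% of control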
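Test system: HT1080 RFP-PRO-GFP cells; Benchmarks: DMSO and RFP-L50D-GFP cell wells; Timing: cells overnight before dosing, compound overnight, 37 °C, 5% CO2; Compound: one 20 µM compound dose with 1% DMSO; Read-out: GFP/RFP fluorescence ratio.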
SUMO1-SIM PPI: SUMO1-SIM interaction modulation. SUMO1 binding to a labelled peptide, TR-FRET, 1 h. inhibition, % at 20 µM. hit rate 0.33% among 360,000. AID 602429; in the data active means inhibition above about 37%
Target sequence (P63165 whole entry, looked up): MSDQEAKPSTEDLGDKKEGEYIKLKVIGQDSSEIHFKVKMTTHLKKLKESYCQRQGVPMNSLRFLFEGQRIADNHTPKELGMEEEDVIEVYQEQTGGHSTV
Rpn11 block: inhibitors of human proteasome Rpn11; O00487; human 26S proteasome, Ub4-pepOG fluorescence polarization; 20S core pre-blocked with epoxomicin; inhibition, % at 20 µM; hit rate 0.59% among 360,000; AID 588493;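 active means inhibition at 20 µM, scaled to each plate's controls, above about 33%, limit read from the data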
SKN-1 block: blocks SKN-1 activity in C. elegans; AID 624304; hit rate 0.49% among 360,000; C. elegans VP596 Pgst-4::GFP/RFP ratio, acrylamide-induced, 24 h; inhibition, % at 21.8 µM;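 active means interference check ratio from 0.5 to 1.5 plus GFP to RFP signal ratio inhibition reaching or exceeding a fixed threshold, cut at about 30% in these data, passing the limit was not always enough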
DNMT1 inh: inhibitors of human DNMT1; P26358; DNMT1 molecular beacon, Hinp1I cleavage, fluorescence; inhibition (reported as % activation of signal), % at 10 µM; hit rate 0.83% among 360,000; AID 588458; in the data active means inhibition above about 50%
Beacon interf DR: counter-screen for DNMT1 inhibitors: spectral interference, dose response | shares compounds with DNMT1 inh | molecular beacon fluorescence | IC50, µM | 200 tested, under 10 active | AID 602382; call rule not given here
DNMT1 confirm: confirmation of human DNMT1 inhibitors | hit rate 8% among 2,300 | DNMT1 molecular beacon HinP1I cleavage, fluorescence | shares compounds with DNMT1 inh | inhibition, % at 10 µM;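 active means average inhibition of at least 30% in the single-concentration confirmation test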
DNMT1 interf: beacon fluorescence artifact counter-screen | AID 602387 | shares compounds with DNMT1 inh | hit rate 1% among 2,300 | DNMT1 molecular beacon spectral interference counterscreen, fluorescence 485/520 | activation (fluorescence interference), % at 10 µM;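 active means activation of at least 30% at 10 µM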;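 further: DNMT1 catalytic domain with a HinP1I cleavage step and a FAM/dabcyl DNA beacon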
A number is an active result; - = inactive; . = not tested or not shown.

SMILES	CSN deneddyl inh	MT1-MMP act inh	SUMO1-SIM PPI	Rpn11 block	SKN-1 block	DNMT1 inh	DNMT1 confirm	DNMT1 interf	others
COc1ccc(CCn2c(=N)c(C(=O)NC3CCCC3)cc3c(=O)n4ccccc4nc32)cc1	-	-	-	-	-	-	.	.
COCCN1C(=O)c2oc3ccccc3c(=O)c2C1c1ccc(C(=O)OC)cc1 (stereo not drawn)	-	-	-	-	-	-	.	.
CCC(CC)C(=O)N(C)c1c(C)nc2c(OCc3ccc(F)c(F)c3)cccn12	-	-	-	-	-	-	.	.
Clc1ccc(Oc2ncnc3oc(-c4ccccc4)cc23)cc1	-	-	-	-	-	56	-	-
CCOc1nc(NC(=O)NC(=O)c2ccccc2)nc(-c2ccccc2)n1	-	-	-	-	-	73	-	-
CC(C)OCCCNC(=O)c1c(N)n(/N=C/c2cccs2)c2nc3ccccc3nc12	41	-	-	-	-	60	-	-
O=C(N/N=C/C=C\c1ccccc1[N+](=O)[O-])c1cc(-c2ccc3ccccc3c2)n[nH]1	-	-	-	-	-	68	-	-
Fc1ccc(CSc2ccc(-c3ccco3)nn2)cc1	-	-	-	-	-	-	.	.
O=C(N/N=C/c1cn(Cc2cccc(F)c2)c2ccccc12)c1cc(O)cc(O)c1	-	-	53	-	-	93	121	-	Beacon interf DR=-
CCc1nc2ccc(C(=O)N(C)C(C)C)cn2c1N(CC)Cc1cccc(Br)c1	-	-	-	-	-	-	.	.
COc1ccc(-c2nc(NCCN(C)C)nc3ccsc23)c(C)c1	-	-	-	-	-	-	.	.
CCCCn1c(N)c(-c2nc3ccccc3o2)c2c([N+](=O)[O-])nn(CC)c(=O)c21	-	-	-	-	-	56	-	-
Cc1ccccc1CN1C(=O)CSCC1(C)C(=O)Nc1ccc2c(c1)OCCO2 (stereo not drawn)	-	-	-	.	-	.	.	.
CCc1cc2c(=O)c(-c3cnn(-c4ccccc4)c3)c(C)oc2cc1OCC(=O)Nc1cccc(C)c1	-	-	-	-	-	60.6	-	-
CC1(C)CC(=O)C=C(c2ccc(-c3cccc4c3sc3ccccc34)cc2)C1=O	-	-	-	-	-	-	.	.
COc1cc(/C=C2\SC(=O)N(Cc3ccc(Cl)cc3)C2=O)cc([N+](=O)[O-])c1O	-	-	105	-	-	89	-	-	Beacon interf DR=-
COCCCn1c(=N)c(C(N)=S)cc2c(=O)n3cccc(C)c3nc21	-	-	-	-	-	54	-	-
Cc1ccc(CSCc2ccc(C(=O)O)o2)cc1	-	-	-	-	-	-	.	.
CSc1ccc(C=NNc2ccc(S(=O)(=O)Nc3ccccc3C(=O)O)cc2[N+](=O)[O-])cc1	-	-	95.9	-	-	86.3	54.6	-	Beacon interf DR=-
O=C(/C=C/Nc1ccccc1O)c1ccco1	-	-	-	-	-	-	.	.
CSc1ccc(/C=C/C(=O)OCC(=O)NC2CCCCCC2)cc1	-	-	-	-	-	65	-	-
Cc1cc(NC(=O)Cc2cccs2)no1	-	-	-	.	-	111	-	-
COc1cccc(C(=O)Nc2ccc3c(c2)OC[C@H](C)N(C(=O)C2CCCC2)C[C@@H](C)[C@@H](OC)CN(C)C3=O)c1	-	-	-	.	-	.	.	.
COCOCCn1cc(CN2CCS(=O)(=O)N(Cc3ccc(-c4ccc(Cl)c(Cl)c4)cc3)C(C(C)C)C2=O)nn1 (stereo not drawn)	-	-	-	-	-	-	.	.
COc1ccc(NC(=O)c2ccccc2NC(=O)COc2ccccc2)cc1	-	-	-	-	-	55	-	-
SMILES	CSN deneddyl inh	MT1-MMP act inh	SUMO1-SIM PPI	Rpn11 block	SKN-1 block	DNMT1 inh	DNMT1 confirm	DNMT1 interf	others
COc1cc(N2N=C(c3ccccc3)CC2c2ccccc2)c(C=O)cc1C=O (stereo not drawn)	-	-	-	-	-	-	.	.
CCOC(=O)c1ccc(-c2ccc(/C=N/NC(=O)CN(c3cccc(C)c3)S(C)(=O)=O)o2)cc1	-	-	-	-	-	57.0	-	-
Cc1c(Br)cccc1NC(=O)C1(C)CCN1Cc1ccccc1OC(F)F (stereo not drawn)	-	-	-	-	-	-	.	.
CCOc1cccc(=O)c2c(C)n(Cc3ccco3)c(C)c12	-	-	-	-	-	81	-	-
CCC(=O)N1N=C(c2c(-c3ccccc3)c3cc(Cl)ccc3[nH]c2=O)CC1c1ccco1 (stereo not drawn)	-	-	-	-	-	52	-	-
NNC(=O)c1[nH]c(-c2ccccc2)cc1-c1ccccc1	-	-	-	-	-	68	-	-
N=c1c(C(=O)NCc2ccco2)cc2c(=O)n3ccccc3nc2n1Cc1ccc(Cl)cc1	-	-	-	-	-	-	.	.
O=C(NN1C(=O)C2CC=C(Cl)CC2C1=O)c1ccncc1 (stereo not drawn)	-	-	-	-	-	58.3	-	-
Cc1cc(=O)oc2cc(NC(=O)c3cccc(Br)c3)ccc12	-	-	-	-	-	51	-	-
CC1(C(=O)Nc2ccc3c(c2)OCCO3)CCN1C(=O)Cc1ccc(-c2ccccc2)cc1 (stereo not drawn)	-	-	-	-	-	-	.	.
O=S(=O)(c1ccc2c(c1)CCN2)N1CCOCC1	-	-	-	-	-	102	-	-
Cc1ccc2oc(-c3ccc(C)c(NC(=O)Cc4cccs4)c3)nc2c1	-	-	-	-	-	52	-	-
CCOc1cc(/C=C2/C(=N)N3N=C(C)SC3=NC2=O)ccc1OS(=O)(=O)c1ccc(C)cc1	-	-	-	-	-	74.7	-	-
COc1ccc2cc(OCC(=O)NNC(=O)Nc3ccc(C(C)=O)cc3)ccc2c1	-	-	-	-	-	72	-	-
O=C(Cc1ccccc1)NNc1c2ccccc2nc2ccccc12	-	-	-	-	-	-	.	.
CC1CCN(C(=O)C2CCC(CNS(=O)(=O)c3ccc4c(c3)C(C)(C)C(=O)N4C)CC2)CC1 (stereo not drawn)	-	-	-	-	-	-	.	.
CN(CC1CCCO1)S(=O)(=O)c1ccc(C(=O)Nc2nc3cc4c(cc3s2)OCO4)cc1 (stereo not drawn)	-	-	-	-	-	64	-	-
Nc1c(C(=O)Nc2ccc(Br)cc2)sc2nc(-c3ccco3)ccc12	-	-	-	-	-	-	.	.
